Results published in ChEMBL document CHEMBL1130122, “Synthesis, biological evaluation, and structure-activity relationships of 3-acylindole-2-carboxylic acids as inhibitors of the cytosolic phospholipase A2” (J Med Chem, 1997).

Assays:
[1] = target: T1, Cytosolic phospholipase A2 (Bos taurus, UniProt A4IFJ5); assay: Inhibitory activity against cPLA2 (cytosolic Phospholipase A2) by measuring the calcium ionophore A-23,187-induced arachidonic acid release from bovine platelets; type: functional
T1 sequence (A4IFJ5 whole entry): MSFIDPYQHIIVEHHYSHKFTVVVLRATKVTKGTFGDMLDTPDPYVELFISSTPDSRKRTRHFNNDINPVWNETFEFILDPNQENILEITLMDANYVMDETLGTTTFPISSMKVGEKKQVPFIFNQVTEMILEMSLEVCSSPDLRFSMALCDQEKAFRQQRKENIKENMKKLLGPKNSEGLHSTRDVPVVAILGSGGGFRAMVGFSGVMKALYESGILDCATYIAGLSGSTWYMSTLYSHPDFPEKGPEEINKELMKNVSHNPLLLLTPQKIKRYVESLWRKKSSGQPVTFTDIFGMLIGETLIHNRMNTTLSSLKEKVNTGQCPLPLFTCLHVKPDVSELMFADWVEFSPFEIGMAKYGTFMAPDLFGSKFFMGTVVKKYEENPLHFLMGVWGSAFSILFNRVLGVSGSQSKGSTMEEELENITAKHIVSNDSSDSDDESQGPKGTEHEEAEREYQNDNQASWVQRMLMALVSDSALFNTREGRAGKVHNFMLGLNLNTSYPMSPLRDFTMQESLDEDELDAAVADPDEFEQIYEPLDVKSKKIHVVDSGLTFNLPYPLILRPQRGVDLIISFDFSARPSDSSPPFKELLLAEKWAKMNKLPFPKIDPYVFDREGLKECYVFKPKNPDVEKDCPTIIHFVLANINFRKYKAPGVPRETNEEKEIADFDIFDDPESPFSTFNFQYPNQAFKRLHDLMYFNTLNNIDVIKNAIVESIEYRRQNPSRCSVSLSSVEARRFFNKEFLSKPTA
Summary of the method: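 Intact bovine platelets stimulated with calcium ionophore A23187 in the presence of ETYA, which blocks arachidonic acid metabolism. Compound or solvent control was added to ETYA, then platelet suspension and CaCl2 at 37 °C. Released arachidonic acid was measured by HPLC/UV. IC50 was read graphically as the mean of at least two independent experiments. Platelets were stored at +4 °C and used within 36 h of isolation.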

[2] = species: Bos taurus; assay: The cell lytic potency at a compound concentration of 33 uM in bovine platelets was determined; type: functional
Summary of the method: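 Turbidimetric lysis assay in bovine platelets. ETYA, then compound or DMSO solvent, then platelet suspension and CaCl2 at 37 °C. The suspension was diluted with PBS and absorbance read at 800 nm; lysis lowers absorbance. Platelets were stored at +4 °C and used within 36 h of isolation.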

[3] = tested on: Cytosolic phospholipase A2 (Bos taurus); assay: Inhibitory activity against cPLA2 (cytosolic Phospholipase A2) by measuring the calcium ionophore A-23,187-induced arachidonic acid release from bovine platelets at a compound conc of 33 uM
[4] = tested on: Cytosolic phospholipase A2 (Bos taurus); assay: Inhibitory activity against cPLA2 (cytosolic Phospholipase A2) by measuring the calcium ionophore A-23,187-induced arachidonic acid release from bovine platelets; Not active at highest conc tested 33 uM

SMILES | IC50 [1] | Lysis [2] | inhibition [3] | IC50 [4]
CCCCCCCCCCCC(=O)c1c(C(=O)O)n(C)c2cc(Cl)ccc12 | 9 µM | 26% |  | 
CCCCCCCCCCCC(=O)c1c(C(=O)O)n(CC(=O)O)c2ccccc12 | > 33 µM | 0% | 39% | 
CCCCCCCCCCCCCCCCCC(=O)c1c(CC(=O)O)n(C)c2ccccc12 | > 33 µM | 0% |  | 
CCCCCCCCCCCCCCCCCC(=O)c1c(C(=O)O)[nH]c2ccccc12 |  | 0% |  | Not Active
CCCCCCCCCCCC(=O)c1c(C(=O)O)n(CCCCCCCC(=O)O)c2ccccc12 | 1.6 µM | 0% |  | 
CCCCCCCCCCOc1ccccc1CCC(=O)c1c(C(=O)O)n(C)c2ccccc12 | 34 µM | 34% |  | 
CCCCCCCCCCCC(=O)c1c(C(=O)O)n(Cc2ccc(/C=C/C(=O)O)cc2)c2ccccc12 | 4.1 µM | 0% |  | 
CCCCCCCCCCOc1ccc(CC(=O)c2c(C(=O)O)n(C)c3ccccc23)cc1 | 7 µM | 38% |  | 
CCCCCCCCCCCCOc1cccc(C(=O)c2c(C(=O)O)n(C)c3ccccc23)c1 | 7 µM | 26% |  | 
CCCCCCCCCCCC(=O)c1c(C(=O)O)n(C)c2cccc(Cl)c12 | 9 µM | 50% |  | 
CCCCCCCCCCCCCCCCCC(=O)c1c(C(=O)O)n(CCCCCCCC)c2ccccc12 |  | 0% |  | 
CCCCCCCCCCCCCCCCCC(=O)c1c(C(=O)O)n(CCCCCCCC(=O)O)c2ccccc12 | 1.4 µM | 69% |  | 
CCCCCCCCCCCC(=O)c1c(C(=O)O)n(Cc2cccc(CCC(=O)O)c2)c2ccccc12 | 4.3 µM | 0% |  | 
CCCCCCCCCCCCCCCCCC(=O)c1c(CCC(=O)O)n(C)c2ccccc12 |  | 0% |  | Not Active
CCCCCCCCCCCC(=O)c1c(C(=O)O)n(C)c2ccccc12 | 8 µM | 0% |  | 
CCCCCCCCCCCC(=O)c1c(C)c(C)n(C)c1C(=O)O | 11 µM | 0% |  | 
CCCCCCCCCCCC(=O)c1c(C(=O)O)n(C)c2ccc(Cl)cc12 | 8 µM | 14% |  | 
CCCCCCCCCCCCOc1ccccc1C(=O)c1c(C(=O)O)n(C)c2ccccc12 |  | 60% |  | 
CCCCCCCCCCCCCCCCCC(=O)c1c(C(=O)O)n(C)c2ccccc12 | 8 µM | 0% |  | 
CCCCCCCCCCCCCCCCCC(=O)c1c(CCC(=O)O)[nH]c2ccccc12 |  | 0% |  | Not Active
CCCCCCCCCCOc1ccc(CCC(=O)c2c(C(=O)O)n(C)c3ccccc23)cc1 | 10 µM | 0% |  | 
CCCCCCCC(=O)c1c(C(=O)O)n(C)c2ccccc12 | > 33 µM | 0% | 30% | 
CCCCCCCCCCOc1ccccc1CC(=O)c1c(C(=O)O)n(C)c2ccccc12 | 7 µM | 37% |  | 
CCCCCCCCCCCC(=O)c1c(C(=O)O)n(CCOc2ccc(CC(=O)O)cc2)c2ccccc12 |  | 0% |  | 
CCCCCCCCCCCCCCCCCC(=O)c1c(C(=O)O)n(CCCCCCC)c2ccccc12 | > 10 µM | 16% |  | 

SMILES | IC50 [1] | Lysis [2] | inhibition [3] | IC50 [4]
CCCCCCCCCCCCCCCCCCc1c(C(=O)O)n(C)c2ccccc12 |  | 0% |  | Not Active
CCCCCCCCCCCC(=O)c1c(C(=O)O)n(C)c2ccc(OC)cc12 | 8 µM | 0% |  | 
CCCCCCCCCCCC(=O)c1c(C(=O)O)n(Cc2cccc(/C=C/C(=O)O)c2)c2ccccc12 | 5.3 µM | 0% |  | 
CCCCCCCCCCCC(=O)c1c(C(=O)O)n(CCOc2ccc(C(=O)O)cc2)c2ccccc12 | 0.5 µM | 0% |  | 
CCCCCCCCCCCCCCCCCC(=O)c1c(C(=O)O)n(CCCCCC)c2ccccc12 | 9 µM | 27% |  | 
CCCCCCCCCCCCCCCCNC(=O)C1CCCN1 (configuration not stated) | 13 µM | 0% |  | 
CCCCCCCCCCCCOc1ccc(C(=O)c2c(C(=O)O)n(C)c3ccccc23)cc1 | 7 µM | 19% |  | 
CCCCCCCCCCCC(=O)c1c(C(=O)O)n(C)c2ccc(F)cc12 | 11 µM | 0% |  | 
CCCCCCCCCCCCCC(=O)c1c(C(=O)O)n(C)c2ccccc12 | 8 µM | 0% |  | 
CCCCCCCCCCCCCCCCCC(=O)c1c(C(=O)OCC)n(C)c2ccccc12 |  | 0% |  | Not Active
CCCCCCCCCCCC(=O)c1c(C(=O)O)n(CCOc2cccc(C(=O)O)c2)c2ccccc12 | 1.9 µM | 0% |  | 
CCCCCCCCCCCC(=O)c1c(C(=O)O)n(C)c2ccc([N+](=O)[O-])cc12 | 10 µM | 10% |  | 
CCCCCCCCCCCC(=O)c1c(C(=O)O)n(CCCCCC(=O)O)c2ccccc12 | 8 µM | 0% |  | 
CCCCCCCCCCCCCCCCCC(=O)c1c(CC(=O)O)[nH]c2ccccc12 |  | 0% |  | Not Active
CCCCCCCCCCCC(=O)c1c(C(=O)O)n(Cc2ccc(CCC(=O)O)cc2)c2ccccc12 | 4 µM | 0% |  | 
CCCCCCCCCCOc1cccc(CC(=O)c2c(C(=O)O)n(C)c3ccccc23)c1 | 10 µM | 21% |  | 
CCCCC/C=C\C/C=C\C/C=C\C/C=C\CCCC(=O)C(F)(F)F [ARACHIDONYL TRIFLUOROMETHYLKETONE] | 11 µM | 31% |  | 
CCCCCCCCCCOc1cccc(CCC(=O)c2c(C(=O)O)n(C)c3ccccc23)c1 | 11 µM | 14% |  | 
CCCCCCCCCCCC(=O)c1c(C(=O)O)n(CCCCCCC(=O)O)c2ccccc12 | 3 µM | 0% |  | 
CCCCCCCCCCCC(=O)c1c(C(=O)O)n(CCOc2cccc(CC(=O)O)c2)c2ccccc12 |  | 0% |  | 
CCCCCCCCCCCC(=O)c1c(C(=O)O)n(CCCCCCCCCCC(=O)O)c2ccccc12 | 1.4 µM | 0% |  | 
CCCCCCCCCCCC(=O)c1c(C(=O)O)n(C)c2ccc(O)cc12 | 10 µM | 0% |  | 
CCCCCCCCCCCC(=O)c1c(C(=O)O)n(CCCCCCCCC(=O)O)c2ccccc12 | 1.6 µM | 0% |  | 
CCCCCCCCCC(=O)c1c(C(=O)O)n(C)c2ccccc12 | 18 µM | 0% |  | 
CCCCCCCCCCCCCCCCCC(=O)c1c(C(=O)O)n(CCCCCCCCCCCC)c2ccccc12 |  | 0% |  | 
